Laboratory results published in ChEMBL document CHEMBL1949509, “Fluorinated dual antithrombotic compounds based on 1,4-benzoxazine scaffold” (Eur J Med Chem, 2012).

What was measured:
Prothrombin = Prothrombin (Homo sapiens, UniProt P00734)
Coagulation factor X = Coagulation factor X (Homo sapiens, UniProt P00742); experiment: Inhibition of factor 10a using S-2222 as substrate preincubated for 15 mins prior substrate addition measured for every 10 secs by spectrophotometry
Summary of the method: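 Amidolytic chromogenic assay. Factor Xa at 1 mBAEEE/mL final with S-2222 at […] final. Inhibitor at three concentrations, diluted from 10 mmol/L DMSO stock, preincubated with enzyme in HBSA buffer for 15 min at 25 °C. A405 read every 10 s. Run in triplicate. Ki by Cheng–Prusoff from initial linear rates, averaged over concentration combinations.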

[1] = molecular target: Integrin alpha-IIb/beta-3 (Homo sapiens, UniProt P05106+P08514); experiment: Displacement of biotinylated fibrinogen from human alpha2b-beta3 receptor after 2 hrs by chemiluminescence assay; format: protein-complex assay
Sequence of Integrin alpha-IIb/beta-3 (P05106 27-788 limits assumed): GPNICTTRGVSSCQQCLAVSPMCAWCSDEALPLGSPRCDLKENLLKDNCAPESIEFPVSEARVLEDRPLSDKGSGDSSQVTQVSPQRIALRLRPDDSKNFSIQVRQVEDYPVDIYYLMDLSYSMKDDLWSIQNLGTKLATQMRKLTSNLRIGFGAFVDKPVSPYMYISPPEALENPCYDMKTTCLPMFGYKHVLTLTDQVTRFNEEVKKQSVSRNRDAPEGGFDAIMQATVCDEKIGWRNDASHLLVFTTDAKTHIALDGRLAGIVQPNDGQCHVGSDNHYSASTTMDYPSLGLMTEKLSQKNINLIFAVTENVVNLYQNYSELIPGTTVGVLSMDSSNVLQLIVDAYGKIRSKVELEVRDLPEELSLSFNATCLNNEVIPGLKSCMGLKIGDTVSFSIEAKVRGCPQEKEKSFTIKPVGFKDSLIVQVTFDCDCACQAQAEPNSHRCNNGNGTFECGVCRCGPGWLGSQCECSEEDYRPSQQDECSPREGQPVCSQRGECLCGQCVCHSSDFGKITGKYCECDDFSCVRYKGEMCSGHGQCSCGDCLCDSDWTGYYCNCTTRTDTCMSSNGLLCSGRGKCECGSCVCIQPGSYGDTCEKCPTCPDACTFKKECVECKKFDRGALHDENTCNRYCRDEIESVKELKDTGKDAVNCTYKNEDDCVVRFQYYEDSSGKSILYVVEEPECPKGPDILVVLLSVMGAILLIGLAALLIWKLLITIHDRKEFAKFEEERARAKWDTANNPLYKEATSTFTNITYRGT
Sequence of Integrin alpha-IIb/beta-3 (P08514 32-887 limits assumed): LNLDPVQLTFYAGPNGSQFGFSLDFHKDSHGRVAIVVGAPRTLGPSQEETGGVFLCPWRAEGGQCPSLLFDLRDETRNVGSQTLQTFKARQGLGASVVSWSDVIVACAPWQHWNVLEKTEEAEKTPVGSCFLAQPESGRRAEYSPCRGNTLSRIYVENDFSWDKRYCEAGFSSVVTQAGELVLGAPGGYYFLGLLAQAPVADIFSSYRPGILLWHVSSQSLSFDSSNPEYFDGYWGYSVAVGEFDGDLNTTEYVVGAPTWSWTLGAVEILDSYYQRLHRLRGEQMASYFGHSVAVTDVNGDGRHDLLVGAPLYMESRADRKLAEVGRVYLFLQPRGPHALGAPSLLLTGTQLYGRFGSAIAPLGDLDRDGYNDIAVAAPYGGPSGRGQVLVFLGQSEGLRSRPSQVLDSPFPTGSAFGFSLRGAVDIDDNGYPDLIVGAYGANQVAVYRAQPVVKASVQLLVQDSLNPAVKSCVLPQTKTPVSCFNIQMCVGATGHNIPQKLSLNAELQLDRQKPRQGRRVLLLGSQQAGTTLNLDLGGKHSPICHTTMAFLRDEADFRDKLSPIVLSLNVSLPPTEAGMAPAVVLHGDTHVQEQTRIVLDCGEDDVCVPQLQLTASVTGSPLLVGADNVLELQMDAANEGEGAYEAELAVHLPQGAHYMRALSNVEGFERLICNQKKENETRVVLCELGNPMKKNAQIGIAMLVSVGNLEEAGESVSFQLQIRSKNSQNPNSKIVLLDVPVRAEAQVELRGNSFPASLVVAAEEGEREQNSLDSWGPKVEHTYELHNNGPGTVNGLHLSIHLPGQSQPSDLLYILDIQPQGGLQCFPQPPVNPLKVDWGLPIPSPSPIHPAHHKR
Sequence of Integrin alpha-IIb/beta-3 (P08514 891-1039 limits assumed): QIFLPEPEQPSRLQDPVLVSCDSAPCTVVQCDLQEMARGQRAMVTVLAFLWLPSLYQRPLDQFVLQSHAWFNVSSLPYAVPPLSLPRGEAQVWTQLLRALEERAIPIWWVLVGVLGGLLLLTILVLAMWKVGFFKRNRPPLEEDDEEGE

Integrin alpha-V/beta-3 = Integrin alpha-V/beta-3 (Homo sapiens, UniProt P05106+P06756); experiment: Displacement of biotinylated fibrinogen from human […] receptor after 2 hrs by chemiluminescence assay; format: protein-complex assay
Sequence of Integrin alpha-V/beta-3 (P05106 27-788 limits assumed): as the sequence (P05106 27-788 limits assumed) above
Sequence of Integrin alpha-V/beta-3 (P06756 31-889 limits assumed): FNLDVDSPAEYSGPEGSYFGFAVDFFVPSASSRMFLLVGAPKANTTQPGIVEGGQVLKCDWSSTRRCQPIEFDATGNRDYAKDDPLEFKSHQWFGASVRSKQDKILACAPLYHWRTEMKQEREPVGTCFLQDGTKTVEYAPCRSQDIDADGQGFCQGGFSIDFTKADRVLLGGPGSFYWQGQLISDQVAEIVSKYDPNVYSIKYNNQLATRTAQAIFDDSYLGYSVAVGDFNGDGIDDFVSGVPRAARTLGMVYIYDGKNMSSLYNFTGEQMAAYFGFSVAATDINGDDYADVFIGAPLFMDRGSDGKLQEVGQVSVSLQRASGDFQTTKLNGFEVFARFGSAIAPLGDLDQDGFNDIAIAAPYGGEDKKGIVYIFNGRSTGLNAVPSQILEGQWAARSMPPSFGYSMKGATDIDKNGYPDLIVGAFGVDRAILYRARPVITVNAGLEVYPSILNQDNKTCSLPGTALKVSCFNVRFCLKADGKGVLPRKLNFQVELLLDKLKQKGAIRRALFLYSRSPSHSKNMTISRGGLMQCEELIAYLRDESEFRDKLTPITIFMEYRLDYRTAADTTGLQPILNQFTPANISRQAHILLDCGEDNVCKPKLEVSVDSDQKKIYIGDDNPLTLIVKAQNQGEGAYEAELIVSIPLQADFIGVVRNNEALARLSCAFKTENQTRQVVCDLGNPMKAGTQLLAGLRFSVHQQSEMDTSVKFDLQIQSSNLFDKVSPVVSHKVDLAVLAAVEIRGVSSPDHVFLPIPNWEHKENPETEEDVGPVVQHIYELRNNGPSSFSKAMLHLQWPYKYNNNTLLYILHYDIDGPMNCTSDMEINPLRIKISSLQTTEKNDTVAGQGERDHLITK
Sequence of Integrin alpha-V/beta-3 (P06756 891-1048 limits assumed): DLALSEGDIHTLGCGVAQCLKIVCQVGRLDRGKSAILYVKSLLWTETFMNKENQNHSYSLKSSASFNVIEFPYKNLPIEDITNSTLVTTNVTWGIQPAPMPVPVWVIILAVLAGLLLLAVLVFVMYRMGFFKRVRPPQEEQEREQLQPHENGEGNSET

[2] = Selectivity ratio of Ki for trypsin to Ki for thrombin
Summary of the method: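 Trypsin at 0.5 nkat/mL with S-2222 at 50 and 100; thrombin at 0.5 NIH E/mL with S-2238 at […]. Triplicates, three inhibitor concentrations.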

[3] = Selectivity ratio of Ki for factor 10a to Ki for thrombin
Summary of the method: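 Factor Xa at 1 mBAEEE/mL with S-2222 at 100 and 200; thrombin at 0.5 NIH E/mL with S-2238 at […]. Triplicates, three inhibitor concentrations.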

Sequence of Coagulation factor X (P00742 41-179 limits assumed): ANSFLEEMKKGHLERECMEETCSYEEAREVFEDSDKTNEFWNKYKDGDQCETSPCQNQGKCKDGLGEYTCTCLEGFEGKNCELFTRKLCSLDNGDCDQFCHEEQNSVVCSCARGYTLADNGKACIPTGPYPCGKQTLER
Sequence of Coagulation factor X (P00742 235-488 limits assumed): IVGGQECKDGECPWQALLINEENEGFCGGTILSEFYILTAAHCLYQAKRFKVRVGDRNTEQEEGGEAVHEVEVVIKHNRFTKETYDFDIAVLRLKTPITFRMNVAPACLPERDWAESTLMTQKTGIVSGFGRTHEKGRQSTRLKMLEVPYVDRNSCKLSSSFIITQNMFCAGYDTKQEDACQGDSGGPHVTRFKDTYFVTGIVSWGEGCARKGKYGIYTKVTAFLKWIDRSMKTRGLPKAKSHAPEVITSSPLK

| SMILES | Ki (Prothrombin) [µM] | Ki (Coagulation factor X) [µM] | IC50 [1] [µM] | IC50 (Integrin alpha-V/beta-3) [µM] | Ratio Ki [2] | Ratio Ki [3] |
| --- | --- | --- | --- | --- | --- | --- |
| CCOC(=O)CN(Cc1ccc(F)cc1)c1ccc2c(c1)OC(C)(COc1ccc(C(=N)N)cc1)CN2C (configuration not stated) | 0.36 | 1.6 | > 100 | > 100 |  |  |
| CCOC(=O)CN(Cc1ccc(F)c(F)c1)c1ccc2c(c1)OC(C)(COc1ccc(C(=N)N)cc1)CN2C (configuration not stated) |  | 1.5 | > 100 | > 100 |  |  |
| CCOC(=O)C(=O)N(Cc1cccc(F)c1)c1ccc2c(c1)OC(C)(COc1ccc(C(=N)N)cc1)CN2C (configuration not stated) | 0.019 | 1.6 | > 100 | > 100 |  |  |
| CN1CC(C)(COc2ccc(C(=N)N)cc2)Oc2cc(N(CC(=O)O)Cc3cc(F)cc(F)c3)ccc21 (configuration not stated) | 0.2 | 4 | 45 | > 100 | 6.5 | 20 |
| CCOC(=O)CN(Cc1cccc(F)c1)c1ccc2c(c1)OC(C)(COc1ccc(C(=N)N)cc1)CN2C (configuration not stated) |  | 1.2 | > 100 | > 100 |  |  |
| CCOC(=O)C(=O)N(Cc1ccccc1)c1ccc2c(c1)OC(C)(COc1ccc(C(=N)N)cc1)CN2C (configuration not stated) |  |  | 52 | > 100 |  |  |
| CCOC(=O)C(=O)N(Cc1ccc(F)c(F)c1)c1ccc2c(c1)OC(C)(COc1ccc(C(=N)N)cc1)CN2C (configuration not stated) | 0.028 | 1.6 | > 100 | > 100 |  |  |
| CCOC(=O)CN(Cc1cc(F)cc(F)c1)c1ccc2c(c1)OC(C)(COc1ccc(C(=N)N)cc1)CN2C (configuration not stated) |  | 15 | > 100 | > 100 |  |  |
| CN1CC(C)(COc2ccc(C(=N)N)cc2)Oc2ccc(N(CC(=O)O)Cc3cccc(F)c3)cc21 (configuration not stated) | 0.67 | 7.6 | 1.5 | > 100 |  |  |
| CCOC(=O)CN(Cc1cccc(F)c1)c1ccc2c(c1)N(C)CC(C)(COc1ccc(C(=N)N)cc1)O2 (configuration not stated) | 0.8 | 6.8 | > 100 | > 100 |  |  |
| CCOC(=O)CN(Cc1ccc(F)cc1)c1ccc2c(c1)N(C)CC(C)(COc1ccc(C(=N)N)cc1)O2 (configuration not stated) | 0.72 | 6.66 | > 100 | > 100 |  |  |
| CN1CC(C)(COc2ccc(C(=N)N)cc2)Oc2ccc(N(Cc3ccccc3)C(=O)C(=O)O)cc21 (configuration not stated) |  |  | 2.8 | > 100 |  |  |
| CN1CC(C)(COc2ccc(C(=N)N)cc2)Oc2cc(N(Cc3ccc(F)cc3)C(=O)C(=O)O)ccc21 (configuration not stated) |  | 7.7 | 34 | > 100 |  |  |
| CCOC(=O)C(=O)N(Cc1ccc(F)c(F)c1)c1ccc2c(c1)N(C)CC(C)(COc1ccc(C(=N)N)cc1)O2 (configuration not stated) |  | 4.7 | > 100 | > 100 |  |  |
| CN1CC(C)(COc2ccc(C(=N)N)cc2)Oc2cc(N(Cc3cccc(F)c3)C(=O)C(=O)O)ccc21 (configuration not stated) |  | 4.1 | 33 | > 100 |  |  |
| CCOC(=O)CN(Cc1cc(F)cc(F)c1)c1ccc2c(c1)N(C)CC(C)(COc1ccc(C(=N)N)cc1)O2 (configuration not stated) |  | 9.8 | > 100 | > 100 |  |  |
| CCOC(=O)CN(Cc1ccccc1)c1ccc2c(c1)OC(C)(COc1ccc(C(=N)N)cc1)CN2C (configuration not stated) | 0.32 |  | 28 | > 100 |  |  |
| CCOC(=O)C(=O)N(Cc1cc(F)cc(F)c1)c1ccc2c(c1)N(C)CC(C)(COc1ccc(C(=N)N)cc1)O2 (configuration not stated) |  | 6 | > 100 | > 100 |  |  |
| CN1CC(C)(COc2ccc(C(=N)N)cc2)Oc2cc(N(CC(=O)O)Cc3ccc(F)c(F)c3)ccc21 (configuration not stated) | 0.81 | 4.4 | 80 | > 100 | 1.6 | 5.4 |

| SMILES | Ki (Prothrombin) [µM] | Ki (Coagulation factor X) [µM] | IC50 [1] [µM] | IC50 (Integrin alpha-V/beta-3) [µM] | Ratio Ki [2] | Ratio Ki [3] |
| --- | --- | --- | --- | --- | --- | --- |
| CN1CC(C)(COc2ccc(C(=N)N)cc2)Oc2cc(N(CC(=O)O)Cc3cccc(F)c3)ccc21 (configuration not stated) | 0.32 | 6.6 | 60 | > 100 | 5 |  |
| CCOC(=O)C(=O)N(Cc1ccc(F)cc1)c1ccc2c(c1)N(C)CC(C)(COc1ccc(C(=N)N)cc1)O2 (configuration not stated) |  | 5.49 | > 10 | > 100 |  |  |
| CN1CC(C)(COc2ccc(C(=N)N)cc2)Oc2cc(N(Cc3ccccc3)C(=O)C(=O)O)ccc21 (configuration not stated) |  |  | 39 | > 100 |  |  |
| CCOC(=O)C(=O)N(Cc1cccc(F)c1)c1ccc2c(c1)N(C)CC(C)(COc1ccc(C(=N)N)cc1)O2 (configuration not stated) |  | 4.9 | > 100 | > 100 |  |  |
| CN1CC(C)(COc2ccc(C(=N)N)cc2)Oc2cc(N(Cc3cc(F)cc(F)c3)C(=O)C(=O)O)ccc21 (configuration not stated) |  | 1.6 | 31 | > 100 |  |  |
| CCOC(=O)C(=O)N(Cc1cc(F)cc(F)c1)c1ccc2c(c1)OC(C)(COc1ccc(C(=N)N)cc1)CN2C (configuration not stated) | 0.018 | 0.79 | > 100 | > 100 |  |  |
| CN1CC(C)(COc2ccc(C(=N)N)cc2)Oc2ccc(N(CC(=O)O)Cc3ccc(F)c(F)c3)cc21 (configuration not stated) | 0.33 | 6.5 | 1.1 | > 100 | 1.7 | 20 |
| CN1CC(C)(COc2ccc(C(=N)N)cc2)Oc2ccc(N(Cc3cc(F)cc(F)c3)C(=O)C(=O)O)cc21 (configuration not stated) |  | 14 | 3.4 | > 100 |  |  |
| CCOC(=O)C(=O)N(Cc1ccc(F)cc1)c1ccc2c(c1)OC(C)(COc1ccc(C(=N)N)cc1)CN2C (configuration not stated) | 0.023 | 2.83 | > 100 | > 100 |  |  |
| CCOC(=O)CN(Cc1ccc(F)c(F)c1)c1ccc2c(c1)N(C)CC(C)(COc1ccc(C(=N)N)cc1)O2 (configuration not stated) | 0.83 | 8 | > 100 | > 100 |  |  |
| CCOC(=O)CN(Cc1ccccc1)c1ccc2c(c1)N(C)CC(C)(COc1ccc(C(=N)N)cc1)O2 (configuration not stated) |  |  | 54 | > 100 |  |  |
| CCOC(=O)C(=O)N(Cc1ccccc1)c1ccc2c(c1)N(C)CC(C)(COc1ccc(C(=N)N)cc1)O2 (configuration not stated) |  |  | 49 | > 100 |  |  |
| CN1CC(C)(COc2ccc(C(=N)N)cc2)Oc2ccc(N(CC(=O)O)Cc3ccc(F)cc3)cc21 (configuration not stated) | 0.75 | 7.7 | 2 | > 100 |  |  |
| CN1CC(C)(COc2ccc(C(=N)N)cc2)Oc2cc(N(CC(=O)O)Cc3ccc(F)cc3)ccc21 (configuration not stated) | 0.24 | 5.6 | 49 | > 100 |  |  |
| CN1CC(C)(COc2ccc(C(=N)N)cc2)Oc2ccc(N(Cc3cccc(F)c3)C(=O)C(=O)O)cc21 (configuration not stated) |  | 18 | 2.2 | > 100 |  |  |
| CN1CC(C)(COc2ccc(C(=N)N)cc2)Oc2ccc(N(Cc3ccc(F)c(F)c3)C(=O)C(=O)O)cc21 (configuration not stated) |  | 14 | 2.5 | > 100 |  |  |
| CN1CC(C)(COc2ccc(C(=N)N)cc2)Oc2ccc(N(Cc3ccc(F)cc3)C(=O)C(=O)O)cc21 (configuration not stated) |  | 16.3 | 1.8 | > 100 |  |  |
| CN1CC(C)(COc2ccc(C(=N)N)cc2)Oc2cc(N(Cc3ccc(F)c(F)c3)C(=O)C(=O)O)ccc21 (configuration not stated) |  | 3.6 | 31 | > 100 |  |  |
| CN1CC(C)(COc2ccc(C(=N)N)cc2)Oc2ccc(N(CC(=O)O)Cc3cc(F)cc(F)c3)cc21 (configuration not stated) | 0.76 | 9.8 | 2.5 | > 100 |  |  |
